Activity calls are given as the source filed them. The rule behind the calls is not given here.

Three compounds from ChEMBL document CHEMBL5214934, “A simplified analog of debromoaplysiatoxin lacking the B-ring of spiroketal moiety retains protein kinase C-binding and antiproliferative activities” (Bioorg Med Chem, 2022) can be followed below.

One experiment is filed under the species Homo sapiens. Put plainly: Ratio Ki for inhibition of [3H]-PDBu binding to PKCalpha C1A domain (unknown origin) to Ki for inhibition of [3H]-PDBu binding to PKCdelta C1B domain (unknown origin).
Another experiment deals with NCI-H460. Put plainly: Antiproliferative activity against human NCI-H460 cells after 48 hrs by SRB assay. It counts as functional. Summed up: (§1)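 Part of a 39-line human cancer cell panel. Cells plated in RPMI 1640 with 5% FBS and left to attach overnight, then exposed to compound at 10^-8 to 10^-4 M for 48 h. Growth measured by sulforhodamine B staining, absorbance at 525 nm, with a time-0 reading. % growth calculated against control from duplicate points. GI50 is the concentration giving 50% growth inhibition versus untreated control.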
Background: In SRB staining, fixed cells bind dye roughly in proportion to their protein.

In another experiment the test system is St-4. As to the kind of experiment: Antiproliferative activity against human St-4 cells after 48 hrs by SRB assay. Conditions: St-4, read-out: pGI50 (converted). It counts as functional. The essentials: as §1
The next experiment relates to HCC 2998. Put plainly: Antiproliferative activity against human HCC 2998 cells after 48 hrs by SRB assay. It counts as functional. Conditions: HCC 2998, read-out: pGI50 (converted). Summed up:
as §1

The next experiment relates to A549. As to the kind of experiment: Antiproliferative activity against human A549 cells after 48 hrs by SRB assay. The class given is functional. As to conditions: A549, read-out: pGI50 (converted). The essentials:
as §1

For a further experiment, the system named is MKN-45. Put plainly: Antiproliferative activity against human MKN-45 cells after 48 hrs by SRB assay. The class given is functional. Summed up: as §1
The test system of the next experiment is OVCAR-5. As to the kind of experiment: Antiproliferative activity against human OVCAR-5 cells after 48 hrs by SRB assay. It counts as functional. Conditions: OVCAR-5, read-out: pGI50 (converted). The essentials: as §1
Another experiment concerns SF-295. Put plainly: Antiproliferative activity against human SF-295 cells after 48 hrs by SRB assay. It counts as functional. Conditions: SF-295, read-out: pGI50 (converted). Summed up:
as §1

Experiment [1] in a line: Antiproliferative activity against human HBC4 cells after 48 hrs by SRB assay. The class given is functional. Conditions: HBC4, read-out: pGI50 (converted). The essentials:
as §1

In experiment [2] the target is Protein kinase C delta type (Homo sapiens, UniProt Q05655). Put plainly: Inhibition of [3H]-PDBu binding to PKCdelta C1B domain (unknown origin) by competitive binding assay. The essentials:
(§2)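 Synthetic PKCα-C1A (40 nM) or PKCδ-C1B (13.8 nM) peptide in 50 mM Tris-maleate (pH 7.4 at 4 °C). Mixture contained 20 nM [3H]PDBu (13.92 Ci/mmol), 50 µg/mL dioleoylphosphatidylserine, 3 mg/mL bovine γ-globulin and graded ligand. IC50 by logit analysis; Ki by Goldstein–Barrett equation from IC50 and [3H]PDBu Kd. Two independent experiments, triplicates each; log-scale mean with 95% CI.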

The target in experiment [3] is Protein kinase C alpha type (Homo sapiens, UniProt P17252). Put plainly: Inhibition of [3H]-PDBu binding to PKCalpha C1A domain (unknown origin) by competitive binding assay. Summed up:
as §2

The test system of another experiment is MDA-MB-231. As to the kind of experiment: Antiproliferative activity against human MDA-MB-231 cells after 48 hrs by SRB assay. It counts as functional. As to conditions: MDA-MB-231, read-out: pGI50 (converted). Summed up:
as §1

The test system of the next experiment is DMS-273. As to the kind of experiment: Antiproliferative activity against human DMS-273 cells after 48 hrs by SRB assay. As to conditions: DMS-273, read-out: pGI50 (converted). It counts as functional. Summed up:
as §1

Chain of Protein kinase C delta type (Q05655 whole entry, the tested form may be a part): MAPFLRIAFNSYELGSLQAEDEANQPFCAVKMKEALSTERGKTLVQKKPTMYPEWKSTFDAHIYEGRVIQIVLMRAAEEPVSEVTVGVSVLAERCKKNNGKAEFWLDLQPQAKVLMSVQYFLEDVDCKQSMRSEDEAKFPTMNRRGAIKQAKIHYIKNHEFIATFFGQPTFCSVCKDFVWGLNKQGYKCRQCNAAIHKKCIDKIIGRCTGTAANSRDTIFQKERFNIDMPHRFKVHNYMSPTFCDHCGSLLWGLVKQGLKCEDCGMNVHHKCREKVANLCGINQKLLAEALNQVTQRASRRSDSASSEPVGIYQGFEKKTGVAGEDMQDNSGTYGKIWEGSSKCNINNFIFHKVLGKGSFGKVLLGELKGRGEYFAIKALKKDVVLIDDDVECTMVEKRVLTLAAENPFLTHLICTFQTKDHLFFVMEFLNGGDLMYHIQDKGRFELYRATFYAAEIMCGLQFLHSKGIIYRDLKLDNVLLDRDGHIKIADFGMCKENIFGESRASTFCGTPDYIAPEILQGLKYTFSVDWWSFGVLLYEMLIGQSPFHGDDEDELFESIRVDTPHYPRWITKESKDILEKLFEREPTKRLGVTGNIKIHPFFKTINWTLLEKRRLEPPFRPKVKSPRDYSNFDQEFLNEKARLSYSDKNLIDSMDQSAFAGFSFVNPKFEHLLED

With `CC1(C)CC[C@@H]2CC(=O)O[C@@H](CO)CC(=O)O[C@@H]3C[C@@H](CCCCc4ccccc4)O[C@@]1(C3)O2`, the Ratio Ki in the experiment filed under Homo sapiens stood at 12.
With `CC1(C)CC[C@@H]2CC(=O)O[C@@H](CO)CC(=O)O[C@H](CCCCCCc3ccccc3)C[C@@H]1O2`, the GI50 is below 10 µM in the experiment on NCI-H460 (NCI-H460, read-out: pGI50 (converted)); below 10 µM in the experiment with St-4; below 10 µM in the experiment with HCC 2998; below 10 µM in the experiment on A549; below 10 µM in the experiment on MKN-45 (MKN-45, read-out: pGI50 (converted)); below 10 µM in the experiment on OVCAR-5. Moreover, the GI50 (in the experiment with SF-295; in [1]; in the experiment with MDA-MB-231; with DMS-273) was below 10 µM in each case. Moreover, the Ratio Ki in the experiment filed under Homo sapiens came out at 5.2. The Ki (in general, a dissociation constant, usually derived from enzyme kinetics or from competition with a known ligand) is 0.017 µM in [2] and 0.088 µM in [3].
With `CC(C)[C@@]12C[C@@H](C[C@@H](CCCCc3ccccc3)O1)OC(=O)C[C@H](CO)OC(=O)CCO2`, the result in the experiment with NCI-H460 and in the experiment on MKN-45 was Active. For the same compound, the Ratio Ki in the experiment listed under Homo sapiens is 0.8. The figures for the inhibitory constant (Ki) in experiment [2] and in experiment [3] were 0.13 µM and 0.1 µM, respectively.
